Assay results: ChEMBL document CHEMBL1140766, “SAR of a series of anti-HSV-1 acridone derivatives, and a rational acridone-based design of a new anti-HSV-1 3H-benzo[b]pyrazolo[3,4-h]-1,6-naphthyridine series” (Bioorg Med Chem, 2008)
Active and inactive are the calls of the source. No cut-off for these calls is given here.

Tests used:
[1] = system: Human alphaherpesvirus 1; experiment: Antiviral activity against acyclovir-resistant HSV1 AR29 replication in Vero cells at 50 uM after 72 hrs; type: functional; settings: for inhibition at 50 µM: Human alphaherpesvirus 1, AR29, Vero
Method in brief: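 Confluent Vero monolayers (DMEM, 5% FCS, 37 C, 5% CO2) infected with HSV-1 AR-29 at m.o.i. 1, 0.1, 0.01 or 0.001 for 1 h at 37 C. Cells were PBS-washed, then given medium with or without compound at 50 µM. At 72 h, titer was read as TCID50/mL by end-point dilution (Reed–Muench). % inhibition came from treated versus mock-treated infected titers. Acyclovir 50 µM served as control. Duplicates, ≥3 experiments.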

[2] = Cytotoxicity against african green monkey Vero cells assessed as cell viability after 72 hrs by MTT assay; type: cell-based; settings: chlorocebus sabaeus
[3] = system: Human alphaherpesvirus 1; experiment: Antiviral activity against acyclovir-resistant HSV1 AR29 replication in Vero cells after 72 hrs; type: functional; settings: for EC50: Human alphaherpesvirus 1, AR29, Vero, read-out: ED50 (the source's name)
[4] = system: Human alphaherpesvirus 1; experiment: Antiviral activity against acyclovir-resistant HSV1 AR29 replication in Vero cells at >50 uM after 72 hrs; type: functional

Structure (SMILES) | inhibition at 50 µM [1] [%] | CC50 at 72 h [2] [µM] | EC50 [3] [µM] | other results
Cc1nn(-c2ccccc2)c2ncc3c(Cl)c4cccc(Cl)c4nc3c12 | 100 | – | – | –
COc1ccc2nc3c(cnc4c3cnn4-c3ccccc3)c(Cl)c2c1 | 68 | 640 | – | –
O=c1c2cccc(Cl)c2[nH]c2cc(O)cc(O)c12 | – | – | 4 | –
O=c1c2cccc(Cl)c2[nH]c2cc3ccccc3c(O)c12 | – | – | – | Activity [3]: inactive
O=c1c2ccc(Cl)cc2[nH]c2cc(O)cc(O)c12 | – | – | 10 | –
Cc1nn(-c2ccccc2)c2ncc3c(Cl)c4ccccc4nc3c12 | 70 | – | – | –
Cc1cccc2c(O)c3c(O)cc(O)cc3nc12 | – | – | 8 | –
O=c1c2ccccc2[nH]c2cc(O)cc(O)c12 | – | – | 45 | –
O=c1c2c(O)cc(O)cc2[nH]c2cccc(Cl)c12 | – | – | 10 | –
COc1cc(O)c2c(=O)c3cccc(Cl)c3[nH]c2c1 | – | – | > 50 | Inhibition [4]: 6%
O=c1c2cc(Cl)ccc2[nH]c2cc(O)cc(O)c12 | – | – | 16 | –
O=c1c2ccccc2[nH]c2c1cnc1c2cnn1-c1ccccc1 | 74 | 640 | – | –
Cc1cc(O)c2c(=O)c3cccc(Cl)c3[nH]c2c1 | – | – | – | Activity [3]: inactive
Cc1cccc2c(Cl)c3cnc4c(c(C)nn4-c4ccccc4)c3nc12 | 66 | 640 | – | –
Cc1ccc2[nH]c3c(cnc4c3cnn4-c3ccccc3)c(=O)c2c1 | 92 | 640 | – | –
Cc1nn(-c2ccccc2)c2ncc3c(Cl)c4cc(Cl)ccc4nc3c12 | 39 | 640 | – | –
Cc1ccc2nc3c(cnc4c3cnn4-c3ccccc3)c(Cl)c2c1 | 82 | 640 | – | –
Nc1nc2c(ncn2COCCO)c(=O)[nH]1 [ACYCLOVIR] | – | 126 | – | –
Cc1ccc2nc3c(cnc4c3c(C)nn4-c3ccccc3)c(Cl)c2c1 | – | – | – | Activity [1]: inactive
COc1cccc2c(O)c3c(O)cc(O)cc3nc12 | – | – | 2.2 | –
